IC50 data for 20 molecules are collected here from ChEMBL document CHEMBL1155761, “Isolation and structure of five new cancer cell growth inhibitory bufadienolides from the Chinese traditional drug Ch'an Su” (J Nat Prod, 2001).

Assay type in all cases: functional, cell-based
One assay concerns KB. The assay can be described thus: Cytotoxicity against human KB cells after 72 hrs by MTT assay. Put shortly:
(§1)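 Cells seeded per well in 0.2 mL culture medium: 2 × 10^4 cells for KB and HL-60, 5 × 10^3 cells for MH-60. Treated in triplicate with graded concentrations of test samples (5 µL added per well), then incubated 72 h at 37 °C in 5% CO2.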
(Tetrazolium assays rely on reduction of a dye to a coloured formazan, in cell work by metabolically active cells.)

For the next assay, the system named is HL-60. The assay can be described thus: Cytotoxicity against human HL60 cells after 72 hrs by MTT assay. The note with it: HL-60, 72 h. Put shortly:
as §1

The test system of the next assay is MH60. The assay can be described thus: Cytotoxicity against mouse MH60 cells after 72 hrs by MTT assay. The conditions noted are these: MH60, 72 h. Put shortly: as §1
A further assay deals with BXPC-3. The assay can be described thus: Cytotoxicity against human BxPC3 cells after 72 hrs by MTT assay. The note with it: BXPC-3, 72 h.
Another assay has as its system MCF7. The assay can be described thus: Cytotoxicity against human MCF7 cells after 72 hrs by MTT assay. The note with it: MCF7, 72 h.
In a further assay the test system is SF-268. The assay can be described thus: Cytotoxicity against human SF268 cells after 72 hrs by MTT assay. The note with it: SF-268, 72 h.
The subject of a further assay is NCI-H460. The assay can be described thus: Cytotoxicity against human NCI-H460 cells after 72 hrs by MTT assay. The note with it: NCI-H460, 72 h.
A further assay deals with KM-20L2. The assay can be described thus: Cytotoxicity against human KM20L2 cells after 72 hrs by MTT assay. The note with it: KM-20L2, 72 h.
The test system of the next assay is DU-145. The assay can be described thus: Cytotoxicity against human DU145 cells after 72 hrs by MTT assay. The note with it: DU-145, 72 h.

Values after ≈ are worked out from the molar mass of the structure shown.

As for `CC(=O)O[C@H]1[C@H]2O[C@]23[C@@H]2CC[C@@H]4C[C@@H](O)CC[C@]4(C)[C@H]2CC[C@]3(C)[C@H]1c1ccc(=O)oc1` [CINOBUFAGIN], the IC50 – broadly, the midpoint of a concentration-inhibition curve – with KB was 0.21 µg/mL (≈ 0.475 µM); in the assay with HL-60, below 0.01 µg/mL; with MH60, above 25 µg/mL.
Regarding `C[C@]12CC[C@H]3[C@@H](CC[C@@H]4C[C@@H](O)CC[C@@]43C=O)[C@]13OC3[C@H](O)[C@@H]2c1ccc(=O)oc1` (some centres not stated), the IC50 in the assay on KB was 0.65 µg/mL (≈ 1.57 µM); with HL-60, 3 µg/mL (≈ 7.24 µM); with MH60 it was above 25 µg/mL; with BXPC-3 it was above 1 µg/mL; in the assay with MCF7, above 1 µg/mL; with SF-268, above 1 µg/mL. In addition, the IC50 in the assay with NCI-H460, in the assay with KM-20L2 and in the assay on DU-145 was above 1 µg/mL each time.
As to `CC(=O)O[C@H]1[C@H]2O[C@]23[C@@H]2C[C@H](O)[C@@H]4C[C@@H](O)CC[C@]4(C)[C@H]2CC[C@]3(C)[C@H]1c1ccc(=O)oc1`, the IC50 with KB was 0.87 µg/mL (≈ 1.9 µM); in the assay with HL-60, 0.038 µg/mL (≈ 0.0829 µM); in the assay on MH60 it was above 25 µg/mL; in the assay with BXPC-3, 0.46 µg/mL (≈ 1 µM); with MCF7, 0.36 µg/mL (≈ 0.785 µM); with SF-268, 0.32 µg/mL (≈ 0.698 µM). Also, the figures for the IC50 in the assay on NCI-H460, with KM-20L2 and with DU-145 were 0.74 µg/mL (≈ 1.61 µM), 0.28 µg/mL (≈ 0.611 µM) and 0.21 µg/mL (≈ 0.458 µM), respectively.
As for `CC(=O)O[C@H]1C[C@]2(O)[C@@H]3CC[C@]4(O)C[C@@H](O)CC[C@]4(C)[C@H]3CC[C@]2(C)[C@H]1c1ccc(=O)oc1`, the IC50 in the assay on KB was 0.2 µg/mL (≈ 0.434 µM); in the assay on HL-60 it was below 0.01 µg/mL; in the assay on MH60 it was above 25 µg/mL; in the assay with BXPC-3, 0.11 µg/mL (≈ 0.239 µM); in the assay on MCF7 it was 0.046 µg/mL (≈ 0.0999 µM); in the assay with SF-268, 0.033 µg/mL (≈ 0.0717 µM). Moreover, the IC50 in the assay with NCI-H460 was determined as 0.048 µg/mL (≈ 0.104 µM); with KM-20L2, 0.034 µg/mL (≈ 0.0738 µM); in the assay on DU-145, 0.024 µg/mL (≈ 0.0521 µM).
Regarding `C[C@]12CC[C@H](O)C[C@H]1CC[C@@H]1[C@@H]2[C@H](O)C[C@]2(C)[C@@H](c3ccc(=O)oc3)CC[C@]12O` [GAMABUFOTALIN], the results for the IC50 with KB, in the assay on HL-60 and in the assay with MH60 were 0.75 µg/mL (≈ 1.86 µM), 0.014 µg/mL (≈ 0.0348 µM) and above 25 µg/mL, respectively.
The matching figures for `C[C@]12CC[C@H](O)C[C@@]1(O)CC[C@@H]1[C@@H]2CC[C@]2(C)[C@@H](c3ccc(=O)oc3)[C@@H](O)[C@H]3O[C@]132` [DESACETYLCINOBUFOTALIN]: 10 µg/mL (≈ 24 µM), 4.3 µg/mL (≈ 10.3 µM) and above 25 µg/mL.
As to `C[C@]12CC[C@H](OC=O)C[C@H]1CC[C@@H]1[C@@H]2CC[C@]2(C)[C@@H](c3ccc(=O)oc3)C[C@H]3O[C@]132`, the IC50 in the assay on KB was found to be 3.4 µg/mL (≈ 8.24 µM); in the assay with HL-60 it was 1 µg/mL (≈ 2.42 µM); with MH60, 8.1 µg/mL (≈ 19.6 µM); in the assay with BXPC-3 it was 1.6 µg/mL (≈ 3.88 µM); in the assay with MCF7, 0.6 µg/mL (≈ 1.45 µM); with SF-268, 0.38 µg/mL (≈ 0.921 µM). The IC50 in the assay with NCI-H460 stood at 0.53 µg/mL (≈ 1.28 µM); in the assay with KM-20L2 it was 0.54 µg/mL (≈ 1.31 µM); in the assay with DU-145, 0.42 µg/mL (≈ 1.02 µM).
For the molecule `CC(=O)O[C@H]1C[C@]2(O)[C@@H]3CC[C@@H]4C[C@@H](O)CC[C@]4(C)[C@H]3CC[C@]2(C)[C@H]1c1ccc(=O)oc1` [BUFOTALIN], the IC50 in the assay with KB was 0.19 µg/mL (≈ 0.427 µM); with HL-60 it was below 0.01 µg/mL; in the assay with MH60 it was above 25 µg/mL.
Consider `C[C@]12[C@H](CC[C@@H]3[C@@H]1CC[C@]1(C)[C@@H](c4ccc(=O)oc4)CC[C@]31O)C[C@@H](O)C[C@H]2O`, for which the IC50 in the assay with KB was 0.19 µg/mL (≈ 0.472 µM); with HL-60 it was below 0.01 µg/mL; in the assay on MH60, above 25 µg/mL; in the assay on BXPC-3 it was 0.024 µg/mL (≈ 0.0596 µM); in the assay with MCF7, 0.012 µg/mL (≈ 0.0298 µM); in the assay on SF-268 it was 0.0044 µg/mL (≈ 0.0109 µM). In addition, the IC50 with NCI-H460 turned out to be 0.014 µg/mL (≈ 0.0348 µM); in the assay on KM-20L2, 0.011 µg/mL (≈ 0.0273 µM); in the assay with DU-145, 0.005 µg/mL (≈ 0.0124 µM).
For `C[C@]12CC[C@H]3[C@@H](CC[C@@H]4C[C@@H](O)CC[C@@]43CO)[C@]13O[C@@H]3C[C@@H]2c1ccc(=O)oc1`, the IC50 in the assay on KB is 1.2 µg/mL (≈ 3 µM); in the assay on HL-60 it was 0.48 µg/mL (≈ 1.2 µM); in the assay on MH60, above 25 µg/mL; with BXPC-3, 0.63 µg/mL (≈ 1.57 µM); with MCF7 it was 0.33 µg/mL (≈ 0.824 µM); in the assay with SF-268, 0.25 µg/mL (≈ 0.624 µM). Further, the IC50 in the assay with NCI-H460 was found to be 0.44 µg/mL (≈ 1.1 µM); with KM-20L2, 0.45 µg/mL (≈ 1.12 µM); in the assay with DU-145 it was 0.38 µg/mL (≈ 0.949 µM).
Consider `C[C@]12CC[C@H]3[C@@H](CC[C@@H]4C[C@@H](O)CC[C@@]43CO)[C@]13O[C@@H]3[C@H](O)[C@@H]2c1ccc(=O)oc1`, for which the IC50 was 3.9 µg/mL (≈ 9.36 µM) in the assay on KB, 0.49 µg/mL (≈ 1.18 µM) in the assay with HL-60 and above 25 µg/mL with MH60.
With `C[C@]12CC[C@H](O)C[C@H]1CC[C@@H]1[C@@H]2CC[C@]2(C)[C@@H](c3ccc(=O)oc3)[C@@H](O)[C@H]3O[C@]132` [DESACETYLCINOBUFAGIN], the IC50 is 0.44 µg/mL (≈ 1.1 µM) in the assay on KB, 1 µg/mL (≈ 2.5 µM) in the assay with HL-60 and above 25 µg/mL with MH60.
As to `C[C@]12CC[C@H](O)C[C@H]1CC[C@@H]1[C@@H]2CC[C@]2(C)[C@@H](c3ccc(=O)oc3)[C@@H](O)C[C@]12O` [DESACETYLBUFOTALIN], the results for the IC50 in the assay on KB, in the assay with HL-60 and in the assay on MH60 were 0.79 µg/mL (≈ 1.96 µM), 0.025 µg/mL (≈ 0.0621 µM) and above 25 µg/mL, respectively.
For `CC(=O)O[C@H]1[C@H]2O[C@]23[C@@H]2CC[C@]4(O)C[C@@H](O)CC[C@]4(C)[C@H]2CC[C@]3(C)[C@H]1c1ccc(=O)oc1` [CINOBUFOTALIN], the results for the IC50 in the assay on KB, with HL-60 and with MH60 were 0.37 µg/mL (≈ 0.807 µM), 0.047 µg/mL (≈ 0.102 µM) and above 25 µg/mL, respectively.
The matching figures for `C[C@]12CC[C@H](O)C[C@H]1CC[C@@H]1[C@@H]2CC[C@]2(C)[C@@H](c3ccc(=O)oc3)C[C@H]3O[C@]132` [BUFOGENIN]: 1.3 µg/mL (≈ 3.38 µM), 0.5 µg/mL (≈ 1.3 µM) and 10 µg/mL (≈ 26 µM).
For the molecule `C[C@]12CC[C@H](O)C[C@H]1CC[C@@H]1[C@@H]2CC[C@]2(C)[C@@H](c3ccc(=O)oc3)CC[C@]12O` [BUFALIN], the values for the IC50 with KB, in the assay on HL-60 and with MH60 were 0.67 µg/mL (≈ 1.73 µM), below 0.01 µg/mL and above 25 µg/mL, respectively.
For the molecule `C[C@]12CC[C@H](O)C[C@H]1CC[C@@H]1[C@@H]2C[C@@H](O)[C@]2(C)[C@@H](c3ccc(=O)oc3)C[C@H]3O[C@]132`, the IC50 in the assay on KB is 0.97 µg/mL (≈ 2.42 µM); with HL-60 it was 0.045 µg/mL (≈ 0.112 µM); with MH60 it was above 25 µg/mL; in the assay with BXPC-3 it was 0.12 µg/mL (≈ 0.3 µM); in the assay with MCF7, 0.066 µg/mL (≈ 0.165 µM); in the assay on SF-268, 0.046 µg/mL (≈ 0.115 µM). For the same molecule, the IC50 with NCI-H460 amounted to 0.017 µg/mL (≈ 0.0424 µM); in the assay with KM-20L2, 0.012 µg/mL (≈ 0.03 µM); in the assay with DU-145 it was 0.041 µg/mL (≈ 0.102 µM).
Consider `CC(=O)O[C@H]1[C@H]2O[C@]23[C@@H]2CC[C@@H]4C[C@@H](O)CC[C@]4(C)[C@H]2C[C@@H](O)[C@]3(C)[C@H]1c1ccc(=O)oc1`, for which the IC50 with KB was 0.79 µg/mL (≈ 1.72 µM); in the assay on HL-60, below 0.01 µg/mL; in the assay with MH60, above 25 µg/mL.
The matching figures for `C[C@]12CC[C@H](O)C[C@@]1(O)CC[C@@H]1[C@@H]2CC[C@]2(C)[C@@H](c3ccc(=O)oc3)CC[C@]12O` [TELOCINOBUFAGIN]: 1.3 µg/mL (≈ 3.23 µM), below 0.01 µg/mL and above 25 µg/mL.
Consider `C[C@]12CC[C@H]3[C@@H](CC[C@@H]4C[C@@H](O)CC[C@@]43C=O)[C@@]1(O)CC[C@@H]2c1ccc(=O)oc1`, for which the IC50 with HL-60 is below 0.01 µg/mL; in the assay on MH60, above 25 µg/mL; with BXPC-3 it was 0.014 µg/mL (≈ 0.035 µM); in the assay on MCF7, 0.0072 µg/mL (≈ 0.018 µM); with SF-268, 0.0047 µg/mL (≈ 0.0117 µM); in the assay with NCI-H460 it was 0.018 µg/mL (≈ 0.0449 µM). Besides, the IC50 in the assay with KM-20L2 came to 0.0082 µg/mL (≈ 0.0205 µM); in the assay on DU-145 it was 0.0046 µg/mL (≈ 0.0115 µM).
